Like-named read-outs stand apart in the source and are kept apart here.
Columns and labels:
β3α4β2α6β2 nAChR = β3α4β2α6β2 nAChR (Homo sapiens, UniProt P17787+P43681+Q15825); assay: Two-electrode voltage clamp in Xenopus oocytes, α6-containing concatemer; format: cell-based
Outline: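 α6-containing receptor expressed in Xenopus oocytes as a five-subunit human β3α4β2α6β2 concatemer cRNA. Voltage clamp at −60 mV, 24°C, in Ringer's (pH 7.2, 1 μM atropine). Test compound applied 12 s at varying concentrations, 181 s washout. Peak current and net charge referenced to same-cell 30 μM ACh controls and rescaled to ACh maximum from other experiments; ≥4 oocytes.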

[1] = biological target: high sensitivity α4(2)β2(3) nAChR (Homo sapiens, UniProt P17787+P43681); assay: Two-electrode voltage clamp in Xenopus oocytes, HS α4β2; format: cell-based
Sequence of high sensitivity α4(2)β2(3) nAChR (P17787 26-502): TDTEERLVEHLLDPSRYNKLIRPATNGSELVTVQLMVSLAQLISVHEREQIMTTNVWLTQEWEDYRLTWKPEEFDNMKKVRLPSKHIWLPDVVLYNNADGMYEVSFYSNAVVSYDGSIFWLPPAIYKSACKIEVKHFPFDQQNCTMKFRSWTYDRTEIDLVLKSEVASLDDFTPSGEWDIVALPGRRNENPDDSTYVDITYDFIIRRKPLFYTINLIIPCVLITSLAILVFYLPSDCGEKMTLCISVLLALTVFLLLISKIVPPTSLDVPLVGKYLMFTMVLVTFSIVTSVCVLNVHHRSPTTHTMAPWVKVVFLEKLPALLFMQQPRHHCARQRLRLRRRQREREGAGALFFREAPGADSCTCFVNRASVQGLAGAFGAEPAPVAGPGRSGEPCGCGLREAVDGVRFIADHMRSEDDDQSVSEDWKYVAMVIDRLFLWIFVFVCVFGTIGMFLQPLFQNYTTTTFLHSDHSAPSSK
Sequence of high sensitivity α4(2)β2(3) nAChR (P43681 29-627 limits assumed): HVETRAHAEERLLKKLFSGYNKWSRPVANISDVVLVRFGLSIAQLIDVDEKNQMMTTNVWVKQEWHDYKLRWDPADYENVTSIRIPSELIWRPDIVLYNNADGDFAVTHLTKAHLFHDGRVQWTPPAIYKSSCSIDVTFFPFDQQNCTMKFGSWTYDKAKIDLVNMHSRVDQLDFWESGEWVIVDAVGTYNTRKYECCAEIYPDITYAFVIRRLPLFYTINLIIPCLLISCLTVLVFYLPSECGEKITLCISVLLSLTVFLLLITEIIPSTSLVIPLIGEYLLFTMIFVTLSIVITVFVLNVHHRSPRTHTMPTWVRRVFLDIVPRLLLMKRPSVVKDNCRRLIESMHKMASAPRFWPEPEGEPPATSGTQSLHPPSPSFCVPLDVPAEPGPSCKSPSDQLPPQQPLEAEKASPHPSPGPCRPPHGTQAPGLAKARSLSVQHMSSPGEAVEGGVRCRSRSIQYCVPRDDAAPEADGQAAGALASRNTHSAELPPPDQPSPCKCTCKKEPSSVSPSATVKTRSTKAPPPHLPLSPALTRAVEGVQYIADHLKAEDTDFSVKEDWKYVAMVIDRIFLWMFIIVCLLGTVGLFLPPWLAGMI
Sequence of high sensitivity α4(2)β2(3) nAChR (P17787 26-502): as the sequence (P17787 26-502) above
Outline: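 Human HS α4β2 nAChR from in vitro–transcribed cRNA in Xenopus oocytes. Two-electrode clamp at −60 mV, 24°C, in Ringer's (pH 7.2, 1 μM atropine) perfused at 2 ml/min. Test compound over a concentration range as 12 s applications with 181 s washout. Peak current and net charge taken relative to same-cell 10 μM ACh controls, then scaled to ACh maximum from separate experiments; ≥4 oocytes.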

[2] = β3α4β2α6β2, normalized to the maximum ACh responses
[3] = α4(2)β2(3), normalized to the maximum ACh responses

Sequence of β3α4β2α6β2 nAChR (P43681 29-627 limits assumed): as the sequence (P43681 29-627 limits assumed) above
Sequence of β3α4β2α6β2 nAChR (P17787 26-502): as the sequence (P17787 26-502) above
Sequence of β3α4β2α6β2 nAChR (Q15825 26-494): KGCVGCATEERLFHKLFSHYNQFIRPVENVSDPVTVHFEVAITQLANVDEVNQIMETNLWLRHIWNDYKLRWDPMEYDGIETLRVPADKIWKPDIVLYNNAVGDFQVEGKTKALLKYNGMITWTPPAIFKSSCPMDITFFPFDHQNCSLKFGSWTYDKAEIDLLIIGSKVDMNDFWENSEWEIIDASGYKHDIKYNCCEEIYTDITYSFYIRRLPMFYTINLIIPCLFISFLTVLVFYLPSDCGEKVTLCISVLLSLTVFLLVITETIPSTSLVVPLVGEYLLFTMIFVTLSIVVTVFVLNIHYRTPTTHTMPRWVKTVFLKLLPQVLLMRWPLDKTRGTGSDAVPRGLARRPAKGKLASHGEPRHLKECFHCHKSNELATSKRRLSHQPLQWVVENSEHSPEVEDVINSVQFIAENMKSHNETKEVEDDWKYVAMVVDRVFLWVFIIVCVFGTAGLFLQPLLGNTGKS
Sequence of β3α4β2α6β2 nAChR (P17787 26-502): as the sequence (P17787 26-502) above

For Ic1cncc(OC[C@@H]2CCN2)c1 [5IA, 5-Iodo-A-85380], which EC50 (β3α4β2α6β2 nAChR; read-out: Net Charge EC50, β3α4β2α6β2) is on record?
Its EC50 is 0.019 ± 0.0004 µM.

What about the EC50 (β3α4β2α6β2 nAChR; read-out: Peak Currents EC50, β3α4β2α6β2) of the same compound?
Its EC50 is 0.011 ± 1e-05 µM.

And the “Efficacy (in words)” value (β3α4β2α6β2 nAChR; α6-containing subtypes)?
The value was “intermediate efficacy”.

And the “Net Charge Imax” value (β3α4β2α6β2 nAChR; [2])?
The value was 0.76 ± 0.01.

What about the “Peak Currents Imax” value (β3α4β2α6β2 nAChR; [2]) of the same compound?
Its value is 0.78 ± 0.1.

What about the “Effect on current duration (in words)” value ([1]; HS α4β2 receptors) of the same compound?
Its value is “prolonged the currents”.

And the “Efficacy (in words)” value ([1]; high sensitivity α4(2)β2(3))?
The value was “full agonist”.

And the EC50 ([1]; read-out: Net Charge EC50, α4(2)β2(3))?
Its EC50 is 0.062 ± 0.011 µM.

And the EC50 ([1]; read-out: Peak Currents EC50, α4(2)β2(3))?
Its EC50 is 0.042 ± 0.002 µM.

And the “Net Charge Imax” value [1, 3]?
The value was 3.0 ± 0.18.

What about the “Peak Currents Imax” value [1, 3] of the same compound?
Its value is 1.3 ± 0.02.

— article PMC9817006 (Journal of psychopharmacology (Oxford, England), 2022)
